Laboratory results taken from ChEMBL document CHEMBL2385032, “Dual-functional abeo-taxane derivatives destabilizing microtubule equilibrium and inhibiting NF-κB activation” (2013).
Activity calls are given as the source filed them. The rule behind the calls is not given here.

Key:
T47D = assay: Cytotoxicity against human T47D cells; format: functional
Summary of the method: (§1)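 NCI-60 human tumor cell line screen run by standard NCI protocol: single-dose prescreen at 10 μM, then multi-dose testing of compounds giving over 50% growth inhibition; GI50 = concentration for 50% growth inhibition.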

Tubulin (Homo sapiens) [1] = target: T1, Tubulin (Homo sapiens) (UniProt P68371+Q9H4B7+P0DPH7+P68366+Q13509+Q71U36+P04350+Q3ZCM7+P07437+P68363+Q9BQE3+Q6PEY2+Q13885+Q9BVA1+Q9BUF5); assay: Induction of tubulin (unknown origin) polymerization at 3 uM by fluorescence assay; format: protein-complex assay
Summary of the method: (§2)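 Cell-free tubulin polymerization kit; tubulin mixed with DMSO control, 500 μM CaCl2, 3 μM paclitaxel or test compounds at 15 or 30 μM; polymerization followed kinetically by fluorescence, excitation 340 nm, emission 420 nm, in a temperature-regulated fluorimeter. Three independent experiments in triplicate.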

RXF 393 = assay: Cytotoxicity against human RXF393 cells; format: functional; summary of the method: as §1
NCI-H322M = assay: Cytotoxicity against human NCI-H322M cells; format: functional; summary of the method: as §1
DU-145 = assay: Cytotoxicity against human DU145 cells; format: functional; summary of the method: as §1
SNB-19 = assay: Cytotoxicity against human SNB19 cells; format: functional; summary of the method: as §1
OVCAR-3 = assay: Cytotoxicity against human OVCAR3 cells; format: functional; summary of the method: as §1
LOX IMVI = assay: Cytotoxicity against human LOXIMVI cells; format: functional
MOLT-4 = assay: Cytotoxicity against human MOLT4 cells; format: functional; summary of the method: as §1
PC-3 [2] = assay: Induction of microtubule polymerization in human PC3 cells assessed as bundled sheet like pattern at 200 nM after 24 hrs by DAPI staining-based immunofluorescence microscopic analysis; format: cell-based
Summary of the method: (§3)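 PC-3 cells grown on chamber slides 36 h, then treated 24 h (test agents 2, 5 or 10 μM; reference agents 200 nM); fixed in 4% paraformaldehyde, permeabilized with 0.5% Triton X-100, stained with anti-α-tubulin monoclonal plus FITC secondary and DAPI for nuclei; spindle and microtubule morphology by fluorescence microscopy.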

HCT-116 = assay: Cytotoxicity against human HCT116 cells; format: functional; summary of the method: as §1
PC-3 [3] = assay: Induction of microtubule depolymerization in human PC3 cells at 200 nM after 24 hrs by DAPI staining-based immunofluorescence microscopic analysis; format: cell-based; summary of the method: as §3
HEK-293T = assay: Inhibition of TNF-alpha induced NF-kapppaB activation in HEK293T cells at 1.25 to 5 uM incubated 1 hr prior to TNF-alpha addition measured after 18 hrs by luciferase reporter gene assay; format: cell-based; conditions: Homo sapiens
Tubulin (Homo sapiens) [4] = target: T1, Tubulin (Homo sapiens); assay: Induction of tubulin (unknown origin) polymerization at 30 uM by fluorescence assay; format: protein-complex assay; summary of the method: as §2

Row | Activity (Tubulin (Homo sapiens) [1]) | Activity (Tubulin (Homo sapiens) [4]) | SMILES | GI50 (T47D) [µM] | GI50 (RXF 393) [µM] | GI50 (NCI-H322M) [µM] | GI50 (DU-145) [µM] | GI50 (SNB-19) [µM] | GI50 (OVCAR-3) [µM] | GI50 (LOX IMVI) [µM] | GI50 (MOLT-4) [µM] | Activity (PC-3 [2]) | GI50 (HCT-116) [µM] | Activity (PC-3 [3]) | inhibition (HEK-293T)
1 | Active | – | CC(=O)O[C@H]1C(=O)[C@@]2(C)[C@H]([C@H](OC(=O)c3ccccc3)[C@]3(O)C[C@H](OC(=O)[C@H](O)[C@@H](NC(=O)c4ccccc4)c4ccccc4)C(C)=C1C3(C)C)[C@]1(OC(C)=O)CO[C@@H]1C[C@@H]2O [PACLITAXEL] | 0.01 | 0.05 | 0.05 | 0.032 | 0.04 | 0.02 | 0.016 | 0.032 | Active | 0.01 | – | –
2 | – | – | C=C1[C@@H](OC(=O)[C@@H](O)[C@H](NC(=O)OC(C)(C)C)c2ccccc2)C[C@H](OC(C)=O)[C@@]2(C)[C@@H](OC(C)=O)[C@H](OC(=O)c3ccccc3)C3=C(C)[C@@H](O)C[C@@]3(C(C)(C)O)[C@@H](OC(C)=O)[C@H]12 | > 100 | 26.6 | > 100 | 72.4 | > 100 | 28.4 | > 100 | 83.3 | – | 45.2 | – | –
3 | – | – | COc1ccc(/C=C\c2cc(OC)c(OC)c(OC)c2)cc1O | – | – | – | – | – | – | – | – | – | – | Active | –
4 | – | Active | CC(=O)O[C@H]1C[C@H]2OC[C@@]2(OC(C)=O)[C@H]2[C@H](OC(C)=O)[C@]3(C(C)(C)O)C[C@H](OC(=O)[C@H](O)[C@@H](NC(=O)OC(C)(C)C)c4ccccc4)C(C)=C3[C@@H](OC(=O)c3ccccc3)[C@H](OC(C)=O)[C@]12C | 38.9 | 12.6 | 50.1 | 21.4 | 33.1 | 15.5 | 21.4 | 42.7 | – | 16.2 | – | inactive
